In ChEMBL document CHEMBL4513216, “Probing the Open Global Health Chemical Diversity Library for Multistage-Active Starting Points for Next-Generation Antimalarials” (ACS Infect Dis, 2020):

Experiment: Toxicity liver stage against HepG2, at 10uM
Assay type: cell-based
Set-up: test concentration 10 uM, cell line HepG2-A16-CD81EGFP
Details: human, HepG2-A16-CD81EGFP cells; read-out: INHIBITION
In short: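 Uninfected HepG2-A16-CD81EGFP cells, 3 × 10^3 per well, 1536-well, plated on prespotted compound at 10 μM final, parasite-free screening media added to match infected plates; puromycin 10 μM positive, DMSO 0.5% negative; run in parallel with 48 h PbLuc assay at 37 °C, 5% CO2; viability by CellTiter-Glo luminescence, normalized to controls.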

Compound | cytotoxicity at 10 µM
CCN(CC)Cc1cn2c(n1)CN(Cc1c(C)noc1C)CC2 | -0.0472%
CN(C)C(=O)C1OC2(CCN(C(=O)c3ccoc3)CC2)c2ccccc21 (stereo not given) | 5.63%
CCS(=O)(=O)NCC(=O)N(C1CC1)C1Cc2ccccc2C1 | 4.25%
CCC1CN(Cc2ccccc2)CCN1Cc1nnc(C2CCC2)o1 (stereo not given) | -11.2%
COc1ccc(NC(=O)CSc2ccc3nncn3n2)c(OC)c1 | 3.94%
CCOC(=O)N1CCN(C(=O)c2snnc2-c2ccc(OC)cc2)CC1 | 3.56%
O=C(NCC1CC1)C1CN(C(=O)c2cccs2)CC12CCOCC2 (stereo not given) | -14%
CNC(=O)c1ccc(C2CN(Cc3ccc(F)cc3)CCO2)nc1 (stereo not given) | -0.378%
CN(C)C(=O)[C@H]1CC[C@@H]2[C@@H](CCN2Cc2ccccn2)O1 | 3.21%
C[C@@H](NC(=O)c1cnccn1)c1c(-c2ccc(Cl)cc2)noc1C(=O)O | 4.26%
CC(=O)N(C)C1CCN(C(=O)c2cccc3c2ccn3C)CC1 | 1.56%
c1ncn(CC2CCCN(Cc3cn4ccsc4n3)C2)n1 (stereo not given) | -7.04%
CCC(=O)Nc1ccc2c(c1)C1(CCOCC1)CN2CCOC | -99%
Cc1cccnc1CCNCC1(O)CCCN(CC2CCCCC2)C1=O (stereo not given) | -203%
CCc1ccc(C(=O)N(CC(F)(F)F)C2CCCOC2)o1 (stereo not given) | -7.59%
O=C(CCn1cncn1)NCC1CCCC1 | -43.1%
Cn1cccc1C(=O)N1CCO[C@H]2[C@H](OCc3cccnc3)CC[C@@H]21 | 7.2%
O=S1(=O)CCC(n2cc(CNCC3(c4ccccc4)CC3)cn2)C1 (stereo not given) | 16.5%
CC1(Cc2ccc(Cl)cc2)Cc2cc(CCC(=O)O)ccc2O1 (stereo not given) | 2.79%
COc1ccccc1C(=O)N1CCCC1c1nncn1CC(C)C (stereo not given) | -2.96%
CCCC1c2ccccc2CCN1CCS(C)(=O)=O (stereo not given) | -0.846%
Cc1ccc(-c2nc(CNCC3CN(C)CCO3)cs2)o1 (stereo not given) | -9.16%

Compound | cytotoxicity at 10 µM
CC(Cn1cccn1)NC(=O)N1CCCN(Cc2cccs2)CC1 (stereo not given) | -13.5%
COCCNC(=O)c1ccc2ccc(N3CCN(CC4CC4)CC3)n2c1 | 6.59%
CC(C)S(=O)(=O)C(C)C(=O)NCc1cccc(N2CCCCC2=O)c1 (stereo not given) | -7.91%
O=C(NCCc1cccnc1)NC1CCOC2(CCCCC2)C1 (stereo not given) | -16.3%
Cc1ccc(CN2CCOCC2c2[nH]ncc2C)cn1 (stereo not given) | 4.52%
COc1ccc(CCC2CCCCN2)cc1OC (stereo not given) | 12.1%
CC(C)n1cnc2c1C(C(=O)N(C)C)N(Cc1ccccc1)CC2 (stereo not given) | -2.56%
Cc1cccc(N2CCOCC3(C2)CN(c2cnn(C)c2)C(=O)CO3)n1 (stereo not given) | -0.136%
c1coc(CN2CCC(c3ccc4c(c3)OCO4)CC2)c1 | -1.55%
Cc1nc(C)c(C(=O)OCCNc2ncccc2C#N)s1 | -7.32%
Cc1cc(NC(=O)NCCC(=O)N2CCCc3ccccc32)no1 | -5.96%
N#Cc1cccnc1NCCNC(=O)N1CCN2CCCCC2C1 (stereo not given) | 0.242%
CCC1=N[C@@]2(CC[C@@H]3CN(CC4CC4)C[C@@H]32)C(=O)N1CC | 6.56%
CC1CN(CC(=O)N2CCCC2)CCN1c1ccc2nncn2n1 (stereo not given) | -5.46%
Cc1nc(C(C)C)sc1C(=O)N1CCC(N2CCSCC2)CC1 | -3.54%
Cc1noc(C)c1CN1CCOCC12CCN(c1cnccn1)CC2 | -101%
CN(C)C[C@]12COC[C@H]1CN(C(=O)CCc1ccccc1)C2 | -1.89%
Cn1cc(CN2CC[C@H]3OCC[C@@H](C(=O)N4CCCCO4)[C@@H]3C2)cn1 | -2.1%
COc1ccc(CN2CCCCC2c2n[nH]cc2-c2cc(C)no2)cc1 (stereo not given) | 20.8%
COc1cccc2c1OCC(CNc1ccc(C)nn1)C2 (stereo not given) | 8.62%
N#CC1(C(=O)N2CCOC(c3ccc(F)cc3)C2)CCCCC1 (stereo not given) | 3.85%
O=C(NCc1nc(-c2ncccn2)no1)c1ccc(C2CCCO2)s1 (stereo not given) | 0.774%

Compound | cytotoxicity at 10 µM
COC1CN(C(=O)CC(C)C)CCC(=O)N(C)c2ccccc21 (stereo not given) | -2.72%
CCc1n[nH]c(C2CN(C(=O)c3cnc(C)nc3CC)CCO2)n1 (stereo not given) | -3.39%
CN(C)C[C@H]1OC[C@@H]2CN(C(=O)NCc3cccc(F)c3)CC[C@@H]21 | -2.12%
O=C(CCCc1nnc(-c2ccccc2)o1)N1CCN(C2CC2)CC1 | -12%
Cn1cc(CN2CCC3(CC2)CC(Nc2nccs2)CO3)cn1 (stereo not given) | -79.6%
COCCCC1CCCCN1S(=O)(=O)c1cccc(C#N)c1 (stereo not given) | -133%
CCS(=O)(=O)N1CCc2c(cccc2NCc2ncc[nH]2)C1 | -42.9%
CCC(Nc1ccc(CCN2CCCCC2)cc1)C(N)=O (stereo not given) | 4.47%
CCCC(=O)N(Cc1ccncc1)C(C)CC (stereo not given) | 9.66%
Cc1nc(CO[C@@H]2CN(Cc3ccco3)[C@@H]3COC[C@@H]32)cs1 | 5.66%
CC(C)n1nc(CN2CCCC2=O)c2c1CN(C(=O)c1ccno1)C2 | 3.39%
CS(=O)(=O)c1cccc(Cl)c1C(=O)NCCN1C(=O)CCC1=O | -1.19%
CC(NC(=O)NCCN1CCCCCC1=O)c1nncn1C (stereo not given) | -7%
CCC[C@@H]1CN(S(=O)(=O)c2ccc3[nH]c(=O)[nH]c3c2)C[C@H]1NC(C)=O | -7.19%
CC(NC(=O)N(C)Cc1ccncc1)c1cn(-c2ccccc2)nn1 (stereo not given) | -47.7%
O=C(NCC1(O)COCCN(Cc2cccc(O)c2)C1)c1cnccn1 (stereo not given) | -6.49%
CC(C)c1noc(CCC(=O)NCC2CCS(=O)(=O)C2)n1 (stereo not given) | 5.7%
Cc1cccc(N2CCC(NC(C)c3cccs3)CC2)n1 (stereo not given) | -17.2%
CCc1nc(C)c(-c2nccn2CC2CCCCO2)[nH]1 (stereo not given) | 3.98%
CC(C)c1ncc(CN2C[C@@H](CN3CCCN(C)CC3)[C@@H](CO)C2)cn1 | -9.77%
N#Cc1cccc(N2CCCC3(CCC(=O)N(C4CCCC4)C3)C2)n1 (stereo not given) | -0.0436%
Cn1nccc1C(=O)N1CCOC(Cc2cccc(C(F)(F)F)c2)C1 (stereo not given) | 5.52%

Compound | cytotoxicity at 10 µM
CNC(=O)c1cc2c(s1)CCN(C(=O)CCC1CCCN(C)C1)C2 (stereo not given) | -29.3%
Cc1c[nH]nc1C1CCN(C(=O)CC2CCCC2)C1 (stereo not given) | -4.15%
O=C(Cn1ccc2c(Cl)cccc21)N[C@@H](C(=O)O)c1ccccc1 | 2.19%
COCC1CC2(CCN(C(=O)c3cncc(C)c3)CC2)CO1 (stereo not given) | -155%
COc1cccc(CNCc2ccc(F)c(Cl)c2)c1O | -13.7%
CN(Cc1ccc(F)cc1)C(=O)CN1CCCC(Cn2cncn2)C1 (stereo not given) | -14.8%
CC(C)c1noc(C2CCCN2S(=O)(=O)N2CCCCCC2)n1 (stereo not given) | 4.73%
FC(F)(F)CCc1ccnc(NCc2csc(N3CCOCC3)n2)n1 | -4.13%
COc1cc(CN(C)C(C)c2ccccn2)cc2c1OCO2 (stereo not given) | 8.97%
CCc1nc(C(=O)N2CCCCC2)nn1-c1ccccc1Cl | 2.1%
O=C(NCC1CCS(=O)(=O)C1)c1ccco1 (stereo not given) | -7%
Cc1ccc(CN2CCC3(CCCN(S(C)(=O)=O)C3)C2)o1 (stereo not given) | -104%
Cc1cc(F)ccc1OC1(C(=O)O)CCN(Cc2ccncc2)CC1 | -8.31%
Cc1ccccc1C(C(=O)NCCSC(F)(F)F)N(C)C (stereo not given) | 8.25%
O=C(NCc1nc(C2CC2)no1)N1CCOC(c2ccccc2F)C1 (stereo not given) | -53.7%
CCN(C(=O)c1nc2c(s1)CCCN2C(C)=O)C(C)C | -0.802%
Cc1cc(C)n(CC2CCCN2C(=O)c2ccc(C(N)=O)cn2)n1 (stereo not given) | -3.87%
O=C(CCc1ccccc1)NCC1CCN(Cc2ccsc2)CC1 | 5.27%
Cn1c2c(c(=O)n1C)CN(C(=O)c1ccncc1F)CCC2 | -95%
CCN1C(=O)CCCC12CCCN(C(=O)c1sccc1C)C2 (stereo not given) | 3.73%
c1csc(CN2CCc3nc(N4CCOCC4)nc(NC4CC4)c3C2)n1 | 0.0529%
CCC1CN(C(=O)Nc2cnc3c(cnn3C(C)C)c2)CCO1 (stereo not given) | -9.46%

Compound | cytotoxicity at 10 µM
Cc1nc(COCc2cnc3n2CCN(C2CCC2)C3C)cs1 (stereo not given) | -3.82%
COc1c(C)cnc(CN2CCCCC2Cn2nc(C)nc2C)c1C (stereo not given) | -0.627%
CC1CCN(CCCNS(=O)(=O)c2cc(F)cc(F)c2)CC1 | 11.3%
Cc1sc(-c2ccco2)nc1C(=O)N(CC(N)=O)C1CCCC1 | -2.64%
COc1ccc(F)cc1Cn1nc(C(N)=O)ccc1=O | -2.52%
CNC(=O)c1cc2c(nc1N(C)C)CCN(S(=O)(=O)N(C)C)CC2 | -138%
CCc1ncc(-c2nccn2-c2cccc(CC(=O)O)c2)cn1 | 10.2%
COC(=O)N1CCCN(C(=O)NCc2ccc(Cl)s2)CC1 | 1.76%
O=C(c1cccc(F)c1)N1CCC2(CC1)CC(N1CCOCC1)C2 | -8.02%
CCN(Cc1ccc2c(c1)OCCO2)C(=O)NCc1nncn1CC | -4.35%
CN1CCOC(CNCc2coc(-c3ccccc3Cl)n2)C1 (stereo not given) | -14.1%
Cc1nccn1C1CCCN(C(=O)COCC(F)(F)F)C1 (stereo not given) | -12.1%
COCCCN(C)Cc1nc2c(cnn2C)c(=O)[nH]1 | -4.2%
O=C1NCCCCC1Sc1ccccc1F (stereo not given) | 9.43%
O=C(c1cc(C2CC2)no1)N1C[C@@H]2CC[C@H]1CN(Cc1ccccn1)C2 | 2.21%
COc1cc2c(cc1CN1CCC3(CCCN(C)C3=O)C1)OCCO2 (stereo not given) | 6.33%
O=C(NCCNC(=O)c1ccc(Br)cc1)c1ccc(O)cc1 | -0.988%
COc1ccccc1CN1CC[C@]2(C[C@@H](OCC(=O)N(C)C)CO2)C1 | -112%
COc1ccccc1NC(=O)CC(C)NCc1scnc1C (stereo not given) | 0.686%
CC(=O)N1CCC2(CC1)CCN(C(=O)c1ccc(F)c(C(F)(F)F)c1)C2 | -80%
CSCC(C)N(C)C(=O)CN1CCN(c2ccccn2)CC1 (stereo not given) | -7.59%
CS(=O)(=O)Cc1nc(CN2CCc3ccccc3CC2)cs1 | -7.73%
